Results on four compounds are retold here after ChEMBL document CHEMBL4732057, “Design, synthesis and biological evaluation of second-generation benzoylpiperidine derivatives as reversible monoacylglycerol lipase (MAGL) inhibitors” (Eur J Med Chem, 2021).

Structures are written as SMILES. The source made the active and inactive calls. The calls are words filed in the database; no cut-off is given here.

The target in test [1] is T1, Lysophosphatidylserine lipase ABHD12 (Homo sapiens, UniProt Q8N2K0).
T1 sequence (Q8N2K0 whole entry): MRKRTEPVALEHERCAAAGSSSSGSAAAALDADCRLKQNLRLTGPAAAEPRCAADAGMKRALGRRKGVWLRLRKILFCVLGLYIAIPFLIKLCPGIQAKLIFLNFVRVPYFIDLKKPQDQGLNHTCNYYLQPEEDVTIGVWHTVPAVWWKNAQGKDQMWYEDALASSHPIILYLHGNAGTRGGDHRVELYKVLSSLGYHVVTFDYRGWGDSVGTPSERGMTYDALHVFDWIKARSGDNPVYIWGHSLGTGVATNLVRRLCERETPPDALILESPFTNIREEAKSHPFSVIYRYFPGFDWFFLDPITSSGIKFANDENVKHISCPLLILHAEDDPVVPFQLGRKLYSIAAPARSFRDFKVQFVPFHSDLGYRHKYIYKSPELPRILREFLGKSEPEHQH
Kind of test: Inhibition of human ABHD12 expressed in HEK293 cells using [3H]2-OG as substrate preincubated for 30 mins followed by substrate addition and measured after 5 mins by liquid scintillation spectroscopy. It is filed as cell-based. Put shortly:
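Homogenate (40 µg) of HEK293 cells stably transfected with human ABHD6 or ABHD12, preincubated with compound 30 min at 37 °C in […], 0.1% BSA, pH 7.6. 2-OG 10 µM added for 5 min at 37 °C. Stopped with CHCl3:MeOH; aqueous tritium counted; blanks and nontransfected HEK293 hydrolysis subtracted. Screening at 10 µM.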

The target in test [2] is T2, Fatty-acid amide hydrolase 1 (Homo sapiens, UniProt O00519).
T2 sequence (O00519 whole entry): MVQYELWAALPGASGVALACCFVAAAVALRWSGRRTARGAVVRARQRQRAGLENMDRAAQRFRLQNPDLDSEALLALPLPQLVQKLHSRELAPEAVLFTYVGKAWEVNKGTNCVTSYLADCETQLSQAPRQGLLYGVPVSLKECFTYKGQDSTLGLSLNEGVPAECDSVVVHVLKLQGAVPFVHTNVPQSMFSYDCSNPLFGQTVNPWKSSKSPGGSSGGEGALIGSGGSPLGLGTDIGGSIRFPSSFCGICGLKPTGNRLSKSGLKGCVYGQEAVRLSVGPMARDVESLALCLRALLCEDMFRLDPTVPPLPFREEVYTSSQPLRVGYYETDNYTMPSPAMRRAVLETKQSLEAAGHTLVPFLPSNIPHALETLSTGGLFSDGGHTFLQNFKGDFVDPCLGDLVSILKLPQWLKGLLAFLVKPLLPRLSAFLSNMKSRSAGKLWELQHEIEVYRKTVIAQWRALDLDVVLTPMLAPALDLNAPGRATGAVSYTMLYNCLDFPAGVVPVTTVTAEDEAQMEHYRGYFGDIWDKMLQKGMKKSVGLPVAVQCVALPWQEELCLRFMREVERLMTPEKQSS
Nature of the test: Inhibition of FAAH in human U937 cells assessed as reduction in [3H]ethanolamine formation using [ethanolamine-1-3H]AEA as substrate incubated for 15 mins by liquid scintillation spectroscopy. The test is classed as cell-based, U-937. Put shortly: (§1)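 Intact U937 cells (1.0 × 10^6) in Tris-HCl 10 mM, EDTA 1 mM, 0.1% BSA, pH 8, given compound at 37 °C. Then 15 min at 37 °C with shaking. MAGL: 10 µM 2-OG plus 0.5 nM [3H]2-OG. FAAH: 1 µM AEA plus 2 nM [3H]AEA. Aqueous-phase tritium counted; three experiments in triplicate.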

Test [3] has as its target T3, Monoglyceride lipase (Mus musculus) (UniProt O35678).
T3 sequence (whole entry): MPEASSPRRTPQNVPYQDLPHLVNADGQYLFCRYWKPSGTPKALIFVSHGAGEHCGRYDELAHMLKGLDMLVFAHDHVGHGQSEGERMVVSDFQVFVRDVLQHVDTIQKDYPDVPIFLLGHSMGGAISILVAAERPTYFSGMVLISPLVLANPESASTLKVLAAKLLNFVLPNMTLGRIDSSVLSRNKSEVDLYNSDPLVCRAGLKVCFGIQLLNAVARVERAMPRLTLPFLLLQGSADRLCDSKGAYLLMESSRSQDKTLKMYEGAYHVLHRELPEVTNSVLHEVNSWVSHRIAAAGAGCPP
Nature of the test: Inhibition of MAGL in mouse brain membrane at 10 uM preincubated for 25 mins followed by TAMRA-FP labeling addition and measured after 5 mins by competitive ABPP based analysis. It is filed as cell membranes. Conditions: time 30.0 min. Put shortly: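 Mouse brain membranes, 4 mg/mL in PBS, preincubated 25 min at 25 °C with compound at 10 µM or a range of concentrations. Labelled 5 min with TAMRA-FP at 125 nM final. Proteins resolved on 11% SDS-PAGE and scanned for fluorescence.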

Test [4] has as its system HCT-116. Kind of test: Antiproliferative activity against human HCT116 cells as reduction in cell growth measured after 96 hrs by Celltiter-glo luminescent assay. Conditions: HCT-116, 96 h. It is filed as functional, cell-based. In a few lines: (§2)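 Cell lines kept at 37 °C, 5% CO2; 5 × 10^2 cells per well, compound added the day after seeding at 200 to 0.02 µM. Viability read after 96 h by CellTiter-Glo luminescence. IC50 from logistic dose-response curves, in triplicate; error bars are SD.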

The test system of test [5] is MDA-MB-231. Nature of the test: Antiproliferative activity against human MDA-MB-231 cells as reduction in cell growth measured after 96 hrs by Celltiter-glo luminescent assay. The test is classed as functional, cell-based. Conditions: MDA-MB-231, 96 h. In a few lines:
as §2

In test [6] the test system is OVCAR-3. Nature of the test: Antiproliferative activity against human OVCAR3 cells as reduction in cell growth measured after 96 hrs by Celltiter-glo luminescent assay. Conditions: OVCAR-3, 96 h. It is filed as functional, cell-based. In a few lines: as §2
Test [7] has as its system SK-OV-3. Nature of the test: Antiproliferative activity against human SKOV3 cells as reduction in cell growth measured after 96 hrs by Celltiter-glo luminescent assay. Conditions: SK-OV-3, 96 h. It is filed as functional, cell-based. In a few lines: as §2
Test [8] has as its target T4, Monoglyceride lipase (Homo sapiens) (UniProt Q99685).
T4 sequence (whole entry): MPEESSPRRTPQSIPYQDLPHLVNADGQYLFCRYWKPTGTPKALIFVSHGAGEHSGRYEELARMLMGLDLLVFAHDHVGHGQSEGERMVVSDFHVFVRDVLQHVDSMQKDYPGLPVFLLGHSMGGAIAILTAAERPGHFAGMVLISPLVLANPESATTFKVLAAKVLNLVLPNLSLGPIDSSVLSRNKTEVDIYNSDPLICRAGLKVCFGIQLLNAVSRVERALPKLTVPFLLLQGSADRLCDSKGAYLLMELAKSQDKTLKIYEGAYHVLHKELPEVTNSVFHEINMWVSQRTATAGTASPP
Kind of test: Reversible inhibition of human recombinant MAGL using 4-nitrophenylacetate as substrate preincubated with enzyme for 0 to 60 mins followed by substrate addition by microplate reader assay. The settings on record: time 0-60 min. In a few lines: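 MAGL (11 ng/well) preincubated with compound in DMSO for 0, 30 or 60 min. Reaction then started with 4-NPA 500 µM stock, same buffer and read-out as the main assay. IC50 at each time; triplicates of two independent experiments.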

Test [9] concerns the target T5, Fatty-acid amide hydrolase 1 (Homo sapiens) (UniProt O00519).
T5 sequence (whole entry): T2 sequence (O00519 whole entry)
Nature of the test: Inhibition of FAAH in human U937 cells assessed as reduction in [3H]ethanolamine formation using [ethanolamine-1-3H]AEA as substrate at 10 uM incubated for 15 mins by liquid scintillation spectroscopy. The test is classed as cell-based. Conditions: U-937. Put shortly: as §1

As for `O=C(c1ccc(Cc2ccccc2)cc1)C1CCN(C(=O)c2cc(O)c(F)cc2F)CC1`, the IC50 in [1] is more than 10 µM; in test [2], more than 10 µM; in test [4] it was 5.3 µM; in [5] it was 65 µM; in [6], more than 100 µM; in test [7] it was 12 µM. For the same compound, the inhibition entry in [3] and in test [8] was “Active” throughout. In addition, in test [9], the inhibition came out at 21%.

`O=C(c1ccc(Cc2ccccc2)cc1)C1CCN(C(=O)c2cc(O)ccc2F)CC1`: the IC50 in [1] was more than 10 µM; in test [2] it was more than 10 µM; in [4] it was 17 µM; in test [5], 25 µM; in test [6], 20.7 µM; in [7], 8 µM. The inhibition result in test [3] and in test [8] was “Active” in each case. The inhibition in test [9] was less than 10%.

As to `O=C(c1ccc(Sc2ccccc2)cc1)C1CCN(C(=O)c2cc(O)c(F)cc2F)CC1`, the IC50 in test [1] was more than 10 µM; in [2] it was more than 10 µM; in test [4], 15 µM; in test [5] it was 63 µM; in [6], more than 100 µM; in test [7], 11 µM. Further, the inhibition result in [3] and in test [8] was “Active” throughout. The inhibition in test [9] was found to be 22%.

For the compound `O=C(c1ccc(Sc2ccccc2)cc1)C1CCN(C(=O)c2cc(O)ccc2F)CC1`, the IC50 in test [1] is more than 10 µM; in test [2], more than 10 µM; in test [4] it was 5.1 µM; in test [5], 43 µM; in test [6], more than 100 µM; in test [7] it was 4.6 µM. Also, the inhibition entry in test [3] and in [8] was “Active” each time. Further, the inhibition in test [9] was less than 10%.
